According to ChEMBL document CHEMBL1137811, “Four new bromotryptamine derivatives from the marine bryozoan Flustra foliacea” (J Nat Prod, 2002):
Activity calls are given as the source filed them.

Assays:
Format in all cases: cell-based
Details in all cases: Oocyte
[1] = molecular target: Potassium voltage-gated channel subfamily A member 1 (Rattus norvegicus) (UniProt P10499); experiment: Blockade of voltage-activated rat Kv1.1 potassium channel expressed in Xenopus laevis oocytes assessed as effect on evoked current upto 10 uM by two-electrode voltage clamp method
Outline: (§1)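 Channels expressed in Xenopus laevis oocytes from injected cRNA (rat Kv1.1, rat Kv1.4 or rat brain type II Na channel), incubated 1-5 days. Vitelline membrane removed. Two-electrode voltage clamp, whole-cell currents; 2 M KCl electrodes, 0.6-1.0 MΩ. Filtered 1 kHz, sampled 4 kHz, P/n leak subtraction. Bath: frog Ringer's, pH 7.2. Compounds from DMSO stock, final up to 10 μM in bath; DMSO-only control.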

[2] = molecular target: Potassium voltage-gated channel subfamily A member 4 (Rattus norvegicus) (UniProt P15385); experiment: Blockade of voltage-activated rat Kv1.4 potassium channel expressed in Xenopus laevis oocytes assessed as effect on evoked current upto 10 uM by two-electrode voltage clamp method; outline: as §1
[3] = molecular target: Sodium channel protein type 2 subunit alpha (Rattus norvegicus) (UniProt P04775); experiment: Blockade of voltage-activated rat brain Nav1.2 sodium channel type 2 channel expressed in Xenopus laevis oocytes assessed as effect on evoked current by two-electrode voltage clamp method; outline: as §1

Measured: Activity

Sequence of Potassium voltage-gated channel subfamily A member 4 (Rattus norvegicus) (P15385 whole entry): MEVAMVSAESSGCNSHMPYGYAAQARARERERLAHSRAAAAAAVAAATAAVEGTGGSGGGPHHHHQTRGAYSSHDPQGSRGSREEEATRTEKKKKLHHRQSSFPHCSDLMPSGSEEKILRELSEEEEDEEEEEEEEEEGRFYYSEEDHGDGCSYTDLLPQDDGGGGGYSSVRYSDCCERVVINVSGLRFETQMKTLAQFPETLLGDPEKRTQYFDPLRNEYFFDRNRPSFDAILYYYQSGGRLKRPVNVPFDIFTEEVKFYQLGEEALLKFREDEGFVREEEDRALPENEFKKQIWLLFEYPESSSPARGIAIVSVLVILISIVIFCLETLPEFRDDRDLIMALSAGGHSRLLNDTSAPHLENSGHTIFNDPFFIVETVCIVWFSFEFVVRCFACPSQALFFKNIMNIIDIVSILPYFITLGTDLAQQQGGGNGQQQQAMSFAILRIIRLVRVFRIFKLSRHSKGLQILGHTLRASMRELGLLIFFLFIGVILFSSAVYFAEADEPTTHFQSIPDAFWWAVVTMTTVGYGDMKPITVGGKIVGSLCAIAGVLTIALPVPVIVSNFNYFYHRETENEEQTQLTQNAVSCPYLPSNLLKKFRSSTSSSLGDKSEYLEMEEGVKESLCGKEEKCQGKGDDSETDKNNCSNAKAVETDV
Sequence of Sodium channel protein type 2 subunit alpha (Rattus norvegicus) (P04775 whole entry, looked up): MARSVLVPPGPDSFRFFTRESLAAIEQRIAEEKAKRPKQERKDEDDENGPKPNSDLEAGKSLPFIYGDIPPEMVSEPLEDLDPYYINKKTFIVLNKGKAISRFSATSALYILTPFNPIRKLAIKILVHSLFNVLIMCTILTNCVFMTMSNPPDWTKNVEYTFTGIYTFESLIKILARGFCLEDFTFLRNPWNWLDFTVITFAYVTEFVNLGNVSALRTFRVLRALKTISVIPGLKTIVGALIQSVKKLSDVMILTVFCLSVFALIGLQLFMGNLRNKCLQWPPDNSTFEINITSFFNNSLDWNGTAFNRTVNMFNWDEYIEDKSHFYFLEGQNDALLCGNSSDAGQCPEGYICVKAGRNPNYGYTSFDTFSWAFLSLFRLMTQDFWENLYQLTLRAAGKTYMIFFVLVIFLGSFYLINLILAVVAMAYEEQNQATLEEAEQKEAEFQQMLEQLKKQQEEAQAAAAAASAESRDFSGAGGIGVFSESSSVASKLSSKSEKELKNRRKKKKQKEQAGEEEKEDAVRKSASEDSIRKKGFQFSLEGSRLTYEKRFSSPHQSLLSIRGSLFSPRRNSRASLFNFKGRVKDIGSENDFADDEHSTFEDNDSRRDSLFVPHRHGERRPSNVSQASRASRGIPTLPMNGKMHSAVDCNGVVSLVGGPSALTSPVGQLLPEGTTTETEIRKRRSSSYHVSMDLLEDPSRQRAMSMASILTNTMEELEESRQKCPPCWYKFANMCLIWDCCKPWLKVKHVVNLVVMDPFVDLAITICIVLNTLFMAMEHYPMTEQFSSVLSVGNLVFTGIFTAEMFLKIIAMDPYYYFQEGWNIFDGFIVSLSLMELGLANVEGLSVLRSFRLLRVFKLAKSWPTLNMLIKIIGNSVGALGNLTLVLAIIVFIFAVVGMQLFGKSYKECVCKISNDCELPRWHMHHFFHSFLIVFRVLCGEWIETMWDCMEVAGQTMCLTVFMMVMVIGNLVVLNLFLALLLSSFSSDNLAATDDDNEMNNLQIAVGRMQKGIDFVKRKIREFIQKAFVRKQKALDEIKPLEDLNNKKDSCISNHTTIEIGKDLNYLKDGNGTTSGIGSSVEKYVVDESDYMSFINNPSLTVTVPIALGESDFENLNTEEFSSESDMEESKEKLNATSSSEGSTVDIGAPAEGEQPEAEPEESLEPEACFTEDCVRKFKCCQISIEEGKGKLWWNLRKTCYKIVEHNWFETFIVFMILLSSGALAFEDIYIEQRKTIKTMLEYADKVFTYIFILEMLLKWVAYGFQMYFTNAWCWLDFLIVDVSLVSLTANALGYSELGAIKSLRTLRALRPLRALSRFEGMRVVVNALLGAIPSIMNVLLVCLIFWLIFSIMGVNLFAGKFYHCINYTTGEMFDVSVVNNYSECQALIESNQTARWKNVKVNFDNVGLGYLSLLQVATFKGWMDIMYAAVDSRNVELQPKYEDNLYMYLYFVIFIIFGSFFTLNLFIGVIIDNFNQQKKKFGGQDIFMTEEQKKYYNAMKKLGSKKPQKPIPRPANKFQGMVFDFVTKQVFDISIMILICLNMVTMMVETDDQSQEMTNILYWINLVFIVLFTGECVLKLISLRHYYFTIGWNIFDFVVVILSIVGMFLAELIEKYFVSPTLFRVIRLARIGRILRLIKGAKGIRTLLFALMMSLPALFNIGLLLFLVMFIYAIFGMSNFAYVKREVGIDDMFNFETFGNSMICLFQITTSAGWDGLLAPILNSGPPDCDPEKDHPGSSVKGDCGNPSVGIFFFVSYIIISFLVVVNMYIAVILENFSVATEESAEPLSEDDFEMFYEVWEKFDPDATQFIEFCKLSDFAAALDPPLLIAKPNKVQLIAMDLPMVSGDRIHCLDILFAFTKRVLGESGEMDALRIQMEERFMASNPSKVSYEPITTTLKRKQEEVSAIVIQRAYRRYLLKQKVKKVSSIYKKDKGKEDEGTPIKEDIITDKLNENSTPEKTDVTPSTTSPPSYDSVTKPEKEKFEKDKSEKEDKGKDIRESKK
Sequence of Potassium voltage-gated channel subfamily A member 1 (Rattus norvegicus) (P10499 whole entry): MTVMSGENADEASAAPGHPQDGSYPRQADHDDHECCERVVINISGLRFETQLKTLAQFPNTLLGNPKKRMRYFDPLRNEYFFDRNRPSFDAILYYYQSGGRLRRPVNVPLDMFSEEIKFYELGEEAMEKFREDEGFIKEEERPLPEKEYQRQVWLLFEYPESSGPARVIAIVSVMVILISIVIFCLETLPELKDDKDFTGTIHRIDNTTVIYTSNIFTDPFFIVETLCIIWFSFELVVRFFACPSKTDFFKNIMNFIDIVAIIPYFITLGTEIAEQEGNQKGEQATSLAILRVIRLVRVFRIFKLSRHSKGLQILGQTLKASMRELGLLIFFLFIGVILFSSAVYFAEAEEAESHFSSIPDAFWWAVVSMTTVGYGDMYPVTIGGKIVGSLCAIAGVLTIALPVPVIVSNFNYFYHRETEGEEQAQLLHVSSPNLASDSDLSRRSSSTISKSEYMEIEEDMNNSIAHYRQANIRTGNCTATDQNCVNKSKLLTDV

C=CC(C)(C)c1[nH]c2cc(Br)ccc2c1CCNC
inactive: all assays above

C=CC(C)(C)[C@@]12CCN(C)[C@@H]1N(CC=C(C)C)c1cc(Br)ccc12
inactive: all assays above

C=CC(C)(C)[C@@]12CCN(C)C1=Nc1cc(Br)ccc12
inactive: all assays above

C=CC(C)(C)[C@@]12CCN(C)[C@@H]1Nc1cc(Br)ccc12
inactive: all assays above
